Active and inactive are the calls of the source.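 The calls were made as follows, unless noted: active = GFP response above 150% of the DMSO level; inconclusive = fewer than 70 events counted for a yeast strain; inactive = the rest.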
What was measured:
[1] = RPL19A-GFP modulators, yeast TOR pathway, confirmation, cell-based, S. cerevisiae, flow cytometry, cherry picks, mother/daughter gates (AID 2270;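 active = GFP response below 50% of the DMSO control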); settings: S. cerevisiae RPL19A-GFP strain, 3 h, at 10 µM, stronger effect = lower value, 100 = same GFP as DMSO wells
[2] = LAP4-GFP expression modulators in yeast, confirmation, cell-based, cherry picks, flow cytometry, mother/daughter gates (AID 2271;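 active = GFP response above 150% of the DMSO control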;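 also: ratio of sample to DMSO plate mean so 100% equals DMSO level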); settings: S. cerevisiae LAP4-GFP strain, 3 h, at 10 µM, stronger effect = higher value, 100 means same as DMSO control
Procedure, shortened: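 Test system: GFP-fusion yeast strain / Amount: 0.2 OD600 cells / Buffer or medium: SC medium / Dosing: 10 µM single dose / Incubation: compound exposure 3 h at 30 °C, end-over-end rotation / Detection: HT flow cytometry, GFP fluorescence channel / Evaluation: median GFP fluorescence as percent of plate-mean DMSO wells / Control set: DMSO-only negative wells, rapamycin 400 ng/mL positive wells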

[3] = modulators of MEP2-GFP levels in yeast, confirmation, S. cerevisiae, flow cytometry GFP, cherry picks (AID 2272;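 active = GFP response above 150% of the DMSO control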;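 also: ratio of well signal to plate DMSO mean so 100% equals DMSO level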); settings: S. cerevisiae MEP2-GFP strain, 3 h, at 10 µM, stronger effect = higher value
[4] = AGP1-GFP expression modulators, hit retest, confirmation, cell-based, flow cytometry, S. cerevisiae, cherry picks (AID 2273);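 also: median GFP channel fluorescence over the whole cell population gate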; settings: S. cerevisiae AGP1-GFP strain, 3 h, at 10 µM
[5] = modulators of CIT2-GFP expression in yeast, confirmation, S. cerevisiae, GFP fusion, cherry picks, mother/daughter gates (AID 2274); settings: S. cerevisiae CIT2-GFP strain, flow cytometry, 3 h, at 10 µM, stronger effect = higher value
[6] = measured here: daughter cell gate
[7] = measured here: mother cell gate
[8] = measured here: daughter cell gate response
[9] = measured here: mother cell gate response

SMILES | GFP response vs DMSO [1] | GFP response vs DMSO [1, 6] [%] | GFP response vs DMSO [1, 7] [%] | GFP response relative to DMSO [2] | GFP response relative to DMSO [2, 8] [%] | GFP response relative to DMSO [2, 9] [%] | GFP response vs DMSO [3] | GFP response, % of DMSO [4] | GFP response, % of DMSO [5] | GFP response, % of DMSO [5, 6] [%] | GFP response, % of DMSO [5, 7] [%]
Cc1noc2ncnc(Sc3ccc(Cl)cc3)c12 | 96.6% (inactive) | 94.9 | 97.2 | 140% (inactive) | 130 | 141 | 102% (inactive) | 94.7% (inactive) | 104% (inactive) | 101 | 102
Cn1nnnc1N=N/C(=N/Nc1ccccc1)c1ccccc1 | 97.6% (inactive) | 96.1 | 97.3 | 110% (inactive) | 107 | 115 | 94.7% (inactive) | 89.5% (inactive) | 87.2% (inactive) | 88.4 | 85.8
O=C1/C(=C/c2ccccn2)COc2ccccc21 | 94.2% (inactive) | 96.4 | 91.2 | 135% (inactive) | 130 | 134 | 110% (inactive) | 95.5% (inactive) | 94.4% (inactive) | 99.3 | 88.2
COC(=O)c1ccc(Cn2cc(/C=C\[N+](=O)[O-])c3ccccc32)o1 | 103% (inactive) | 104 | 102 | 122% (inactive) | 115 | 127 | 106% (inactive) | 98.2% (inactive) | 96.4% (inactive) | 100 | 92.1
CCCCOC(=O)C1CCC[C@@H](C)N1 (stereo partly specified) | 101% (inactive) | 102 | 100 | 98.9% (inactive) | 101 | 99.5 | 103% (inactive) | 102% (inactive) | 100% (inactive) | 101 | 100
COCc1cc(=O)[nH]c(SCCS(=O)(=O)c2ccc(Cl)cc2Cl)n1 | 110% (inactive) | 115 | 107 | 102% (inactive) | 100 | 105 | 100% (inactive) | 103% (inactive) | 119% (inactive) | 119 | 116
O=S1(=O)Nc2c(ccc3cccnc23)-c2ccccc21 | 89.9% (inactive) | 91.7 | 103 | 124% (inactive) | 104 | 163 | 112% (inactive) | 103% (inactive) | 111% (inactive) | 108 | 113
Fc1cccc(Cl)c1Cn1ncc2ccccc21 | 97.6% (inactive) | 96.1 | 96.3 | 102% (inactive) | 99.1 | 100 | 99% (inactive) | 101% (inactive) | 97.3% (inactive) | 97.4 | 96.8
CCc1c2ccccc2nn1-c1ccccc1C(=O)C(C)=O | 95.8% (inactive) | 97.3 | 94 | 102% (inactive) | 101 | 102 | 103% (inactive) | 100% (inactive) | 98.6% (inactive) | 99.3 | 98.2
Cc1ccc(C2CC(c3ccco3)=NN2S(C)(=O)=O)cc1 (stereo unspecified) | 97.2% (inactive) | 97 | 97.1 | 105% (inactive) | 102 | 104 | 106% (inactive) | 93.8% (inactive) | 96.4% (inactive) | 98.3 | 95.6
CCOC(=O)CNc1c(-c2ccccc2)nc2ccc(Cl)cn12 | 96% (inactive) | 97.8 | 96.4 | 109% (inactive) | 105 | 114 | 97.5% (inactive) | 98% (inactive) | 95% (inactive) | 98.3 | 93.3
O=C(COc1ccccc1)N1CCN(c2ncnc3c2cnn3-c2ccccc2)CC1 | 98.7% (inactive) | 98.4 | 98.6 | 104% (inactive) | 102 | 105 | 101% (inactive) | 97.3% (inactive) | 98.6% (inactive) | 103 | 98.2
CC1CN(c2nc3ccccn3c(=O)c2/C=C(\C#N)C(N)=O)CC(C)O1 (stereo unspecified) | 97.8% (inactive) | 97.3 | 95.8 | 96.5% (inactive) | 99 | 95.4 | 106% (inactive) | 99.5% (inactive) | 101% (inactive) | 99.3 | 103
Cc1cc(NCCCN2CCOCC2)n2ncc(-c3ccccc3)c2n1 | 99.3% (inactive) | 98.1 | 99.6 | 96.2% (inactive) | 95.6 | 98.3 | 102% (inactive) | 102% (inactive) | 95.2% (inactive) | 98.1 | 93.4
Cc1ccc(S(=O)(=O)NCC23C=CC(O2)C2C(=O)N(c4ccccc4)C(=O)C23)cc1 (stereo unspecified) | 98.4% (inactive) | 98.9 | 98.7 | 96.7% (inactive) | 97.6 | 97.2 | 102% (inactive) | 99.9% (inactive) | 105% (inactive) | 105 | 104
COc1ccccc1N=Cc1nc(-c2ccccc2)oc1OC(C)=O | 98.2% (inactive) | 96.9 | 98.3 | 103% (inactive) | 101 | 106 | 101% (inactive) | 70.7% (inactive) | 90.1% (inactive) | 88.4 | 90.7

Reference: PubChem BioAssay
